Reference: ChEMBL document CHEMBL4007450, “Development of 1,2,4-Oxadiazoles as Potent and Selective Inhibitors of the Human Deacetylase Sirtuin 2: Structure-Activity Relationship, X-ray Crystal Structure, and Anticancer Activity” (J Med Chem, 2017)
Calls of active or inactive are those of the source. The rule behind the calls is not given here.

Key:
[1] = test system: U-937; test: Effect on cell cycle arrest in human U937 cells at 25 uM after 48 hrs by propidium iodide staining-based FACS analysis; type: functional
[2] = target: T1, NAD-dependent protein deacetylase sirtuin-2 (Homo sapiens, UniProt Q8IXJ6)
T1 sequence (Q8IXJ6 whole entry): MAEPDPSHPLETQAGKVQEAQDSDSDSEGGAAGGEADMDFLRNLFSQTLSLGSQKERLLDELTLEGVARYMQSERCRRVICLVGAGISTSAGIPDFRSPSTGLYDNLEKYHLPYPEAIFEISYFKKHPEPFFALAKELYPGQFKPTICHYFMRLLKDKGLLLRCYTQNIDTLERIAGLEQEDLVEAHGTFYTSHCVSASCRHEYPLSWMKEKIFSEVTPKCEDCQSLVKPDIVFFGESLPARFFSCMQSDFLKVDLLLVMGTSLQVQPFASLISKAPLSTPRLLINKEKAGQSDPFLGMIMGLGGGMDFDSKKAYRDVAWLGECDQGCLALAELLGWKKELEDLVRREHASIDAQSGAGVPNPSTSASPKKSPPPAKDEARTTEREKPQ

[3] = target: NAD-dependent protein deacylase sirtuin-5, mitochondrial (Homo sapiens) (UniProt Q9NXA8); test: Inhibition of human SIRT5 (34 to 302 residues) deacetylase activity expressed in Escherichia coli using Prx1 peptide as substrate up to 100 uM after 45 mins in presence of NAD+ by pNCA/GDH-based microplate spectrophotometric analysis
NAD-dependent protein deacylase sirtuin-5, mitochondrial (Homo sapiens), sequence (Q9NXA8 37-310 limits assumed): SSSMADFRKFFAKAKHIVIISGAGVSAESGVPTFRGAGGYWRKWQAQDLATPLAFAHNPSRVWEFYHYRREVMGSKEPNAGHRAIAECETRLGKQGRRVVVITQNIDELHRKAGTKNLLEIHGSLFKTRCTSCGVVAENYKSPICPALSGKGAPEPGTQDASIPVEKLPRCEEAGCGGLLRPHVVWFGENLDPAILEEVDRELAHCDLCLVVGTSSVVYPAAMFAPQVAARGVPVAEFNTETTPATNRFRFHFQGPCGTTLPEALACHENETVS

[4] = target: T2, NAD-dependent protein deacetylase sirtuin-3, mitochondrial (Homo sapiens) (UniProt Q9NTG7); test: Inhibition of human SIRT3 (114 to 380 residues) activity expressed in Escherichia coli using AceCS2 peptide as substrate up to 100 uM after 45 mins in presence of NAD+ by pNCA/GDH-based microplate spectrophotometric analysis
T2 sequence (whole entry): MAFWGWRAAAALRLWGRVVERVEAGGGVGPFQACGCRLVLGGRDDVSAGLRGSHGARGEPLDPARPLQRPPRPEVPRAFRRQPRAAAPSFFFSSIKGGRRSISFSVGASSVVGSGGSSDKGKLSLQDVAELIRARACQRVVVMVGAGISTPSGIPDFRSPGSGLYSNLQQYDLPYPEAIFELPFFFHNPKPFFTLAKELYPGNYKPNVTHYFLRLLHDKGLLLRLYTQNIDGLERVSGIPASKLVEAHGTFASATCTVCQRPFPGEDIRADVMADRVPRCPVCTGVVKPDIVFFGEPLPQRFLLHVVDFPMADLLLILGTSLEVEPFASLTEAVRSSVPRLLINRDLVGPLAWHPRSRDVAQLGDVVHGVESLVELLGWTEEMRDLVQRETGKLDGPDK
Summary of the method: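 Same pNCA/GDH-coupled 340 nm NADPH read-out as the Sirt2 assay, using 20 mM Na-phosphate pH 7.8 with 3% DMSO at 20 °C for 45 min. Sirt3 (114-380) was used at 5 µM with AceCS2 peptide TRSGacKVMR as substrate. Inhibitors were tested up to 100 µM.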

[5] = target: T3, NAD-dependent protein deacetylase sirtuin-2 (Homo sapiens) (UniProt Q8IXJ6); test: Inhibition of human N-terminal His6-SUMO-tagged SIRT2 catalytic domain (43 to 356 residues) deacetylase activity expressed in Escherichia coli using alpha-tubulin-acetylLys40 peptide as substrate at 100 uM after 45 mins in presence of NAD+ by pNCA/GDH-based microplate spectrophotometric analysis
T3 sequence (whole entry): T1 sequence (Q8IXJ6 whole entry)
Summary of the method: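 Continuous coupled assay: Sirt2 product nicotinamide is converted by pNCA/GDH, and NADPH oxidation is read at 340 nm. Compounds were tested at 10 and 100 μM. Background was taken without peptide or NAD+.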

[6] = target: T4, NAD-dependent protein deacetylase sirtuin-1 (Homo sapiens) (UniProt Q96EB6); test: Inhibition of human full length SIRT1 activity expressed in Escherichia coli using p53 peptide as substrate up to 100 uM after 45 mins in presence of NAD+ by pNCA/GDH-based microplate spectrophotometric analysis
T4 sequence (whole entry): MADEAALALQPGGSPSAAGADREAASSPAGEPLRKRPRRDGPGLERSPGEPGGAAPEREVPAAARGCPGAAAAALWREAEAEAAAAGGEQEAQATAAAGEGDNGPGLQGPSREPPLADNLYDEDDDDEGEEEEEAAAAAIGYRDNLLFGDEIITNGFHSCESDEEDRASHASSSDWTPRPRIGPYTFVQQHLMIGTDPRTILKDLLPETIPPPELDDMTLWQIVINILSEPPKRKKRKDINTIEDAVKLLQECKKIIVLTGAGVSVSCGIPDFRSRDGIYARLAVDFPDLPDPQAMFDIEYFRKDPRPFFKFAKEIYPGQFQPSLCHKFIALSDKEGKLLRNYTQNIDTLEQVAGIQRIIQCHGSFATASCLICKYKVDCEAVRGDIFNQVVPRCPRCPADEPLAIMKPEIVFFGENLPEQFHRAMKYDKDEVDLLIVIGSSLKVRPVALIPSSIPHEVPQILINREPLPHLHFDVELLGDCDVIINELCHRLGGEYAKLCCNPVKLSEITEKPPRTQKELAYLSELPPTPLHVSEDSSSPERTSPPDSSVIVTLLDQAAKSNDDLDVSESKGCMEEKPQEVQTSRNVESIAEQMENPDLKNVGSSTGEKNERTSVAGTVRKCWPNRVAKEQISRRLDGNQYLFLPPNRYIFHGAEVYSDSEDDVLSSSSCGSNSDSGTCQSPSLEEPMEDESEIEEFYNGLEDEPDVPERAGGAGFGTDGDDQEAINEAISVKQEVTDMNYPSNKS
Summary of the method: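 Full-length Sirt1 at 2 µM with p53 peptide RHKacKLMFK as substrate. Activity was measured in the same coupled pNCA/GDH mix as for Sirt2 (α-ketoglutarate, NADPH, Na-phosphate pH 7.8, 3% DMSO), following NADPH oxidation at 340 nm at 20 °C for 45 min. Compounds were tested up to 100 µM.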

[7] = test system: K562; test: Induction of apoptosis in human K562 cells assessed as pre-G1 accumulation at 5 to 50 uM after 48 hrs by propidium iodide staining-based FACS analysis; type: functional, cell-based
Summary of the method: (§1)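 Leukemia cells (U937, NB4, HL-60, K562) were grown in RPMI-1640 with 10% FBS, 2 mM L-glutamine and antibiotics, then treated for 48 h at 5, 10, 25 and 50 μM. 2.5×10^5 cells were stained 30 min in the dark in hypotonic PI buffer (0.1% Triton X-100, 0.1% citrate, 50 µg/mL PI, RNase A). Apoptosis was scored as pre-G1 content by flow cytometry. Duplicates, mean ± SD.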

[8] = target: NAD-dependent protein deacylase sirtuin-5, mitochondrial (Homo sapiens) (UniProt Q9NXA8); test: Inhibition of human SIRT5 (34 to 302 residues) desuccinylase activity expressed in Escherichia coli using peptide as substrate up to 100 uM after 45 mins in presence of NAD+ by pNCA/GDH-based microplate spectrophotometric analysis
[9] = test system: U-937; test: Induction of apoptosis in human U937 cells assessed as pre-G1 accumulation at 5 to 50 uM after 48 hrs by propidium iodide staining-based FACS analysis; type: functional, cell-based; summary of the method: as §1
[10] = test system: MDA-MB-231; test: Induction of apoptosis in human MDA-MB-231 cells assessed as pre-G1 accumulation at 5 to 50 uM after 48 hrs by propidium iodide staining-based FACS analysis; type: functional, cell-based
Summary of the method: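 MDA-MB-231 breast cancer cells were grown in DMEM with 10% FBS, 2 mM L-glutamine and antibiotics, then exposed for 48 h at 5, 10, 25 or 50 μM. 2.5×10^5 cells were stained in hypotonic buffer with 50 µg/mL PI, 0.1% Triton X-100, 0.1% citrate and RNase A for 30 min in the dark. Pre-G1 fraction was measured by flow cytometry. Biological duplicates, mean ± SD.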

[11] = test system: NB-4; test: Induction of apoptosis in human NB4 cells assessed as pre-G1 accumulation at 5 to 50 uM after 48 hrs by propidium iodide staining-based FACS analysis; type: functional, cell-based; summary of the method: as §1
[12] = test system: HL-60; test: Induction of apoptosis in human HL60 cells assessed as pre-G1 accumulation at 5 to 50 uM after 48 hrs by propidium iodide staining-based FACS analysis; type: functional, cell-based; summary of the method: as §1
[13] = test system: U-937; test: Cell cycle arrest in human U937 cells assessed as accumulation at G2/M phase at 25 uM after 48 hrs by propidium iodide staining-based FACS analysis; type: functional

SMILES	inhibition [5]	Activity [1]	further results
c1cncc(-c2noc(CN3CCCCC3)n2)c1	–	inactive	–
CN(C)Cc1nc(-c2ccc([N+](=O)[O-])cc2)no1	inactive	inactive	–
BrCCCc1nc(-c2cccc(Br)c2)no1	–	inactive	–
O=[N+]([O-])c1ccc(-c2noc(CCCBr)n2)cc1	Active	inactive	IC50 [2]: 6.6 µM
FC(F)(F)c1ccc(-c2noc(CCCBr)n2)cc1	–	inactive	IC50 [2]: 3.9 µM
OCCCc1nc(-c2ccc(Cl)cc2)no1	–	–	IC50 [2]: 41.2 µM
NC(=O)c1nc(-c2ccc(Br)cc2)no1	–	inactive	–
BrCCCCc1nc(-c2ccc(Br)cc2)no1	–	inactive	IC50 [2]: 2.6 µM
c1ccc(-c2noc(CN3CCCCC3)n2)cc1	–	inactive	–
Cc1ccc(-c2noc(CCCBr)n2)cc1	Active	inactive	–
BrCCCc1nc(-c2ccccc2Br)no1	–	–	Activity [13]: Active
CC(=O)OCCCc1nc(-c2ccc(Cl)cc2)no1	–	–	IC50 [2]: 21.2 µM
Cc1nc(-c2ccc(Cl)cc2)no1	–	inactive	–
COC(=O)c1nc(-c2ccc(Br)cc2)no1	–	inactive	–
Clc1cccc(-c2noc(CN3CCCCC3)n2)c1	–	inactive	–
CN(C)Cc1nc(-c2ccc(Cl)cc2)no1	–	inactive	–
OCCN1CCN(CCCc2nc(-c3ccccc3)no2)CC1	inactive	inactive	–
Clc1ccccc1-c1noc(CCCBr)n1	–	–	Activity [13]: Active
CCN(CC)Cc1nc(-c2ccc([N+](=O)[O-])cc2)no1	inactive	inactive	–
Clc1cccc(-c2noc(CCCBr)n2)c1	–	inactive	–
Clc1ccccc1-c1noc(CN2CCCCC2)n1	–	inactive	–
Clc1ccc(-c2noc(CBr)n2)cc1	–	–	Activity [13]: Active
FC(F)(F)c1nc(-c2ccc(Br)cc2)no1	–	inactive	–
ClCCCc1nc(-c2ccc(Br)cc2)no1	–	inactive	IC50 [2]: 3.6 µM; inhibition [3]: inactive; inhibition [4]: inactive; inhibition [6]: inactive; inhibition [8]: inactive
BrCCCc1nc(-c2ccccc2)no1	–	inactive	–

The next lines start with results.

inhibition [5]	SMILES	Activity [1]	further results
Active	Clc1ccc(-c2noc(CCCBr)n2)cc1	inactive	IC50 [2]: 2.5 µM; inhibition [3]: inactive; inhibition [4]: inactive; inhibition [6]: inactive; Activity [7]: inactive; inhibition [8]: inactive; Activity [9]: inactive; Activity [10]: inactive; Activity [11]: inactive; Activity [12]: inactive
Active	Clc1ccc(-c2noc(CNC3CCCCC3)n2)cc1	inactive	–
Active	Clc1ccc(-c2noc(CN3CCCCCC3)n2)cc1	inactive	–
Active	Clc1ccc(-c2noc(CN3CCCC3)n2)cc1	inactive	–
Active	Clc1ccc(-c2noc(CN3CCOCC3)n2)cc1	inactive	–
Active	Clc1ccc(-c2noc(CN3CCN(c4ccccc4)CC3)n2)cc1	inactive	–
inactive	O=[N+]([O-])c1ccc(-c2noc(CN3CCCC3)n2)cc1	inactive	–
Active	Clc1ccc(-c2noc(CN3CCCCC3)n2)cc1	inactive	–
Active	CN1CCN(Cc2nc(-c3ccc(Cl)cc3)no2)CC1	inactive	–
inactive	Clc1ccc(-c2noc(CCCN3CCCCC3)n2)cc1	inactive	–
Active	Clc1ccc(-c2noc(CN3CCSCC3)n2)cc1	inactive	–
Active	OCC1CCN(Cc2nc(-c3ccc(Cl)cc3)no2)CC1	inactive	–
